Each block holds one compound with its values, some of them ahead of it.
Legend:
[1] = Peptide helicity by CD spectroscopy; assay type: physicochemical
Summary of the method: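 Test peptides at 100 μM in 5 mM sodium phosphate, pH 7.4, equilibrated at 10, 15, 20, 25 and 30 °C. Spectra recorded from 180 to 260 nm: 0.1 nm step, 50 nm/s, five accumulations, 1 s response, 5 nm bandwidth, 0.1 cm path. α-Helical content calculated from previously reported equations. Triplicate analyses per peptide.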

m^7GDP-bound eIF4E = m^7GDP-bound eIF4E (Homo sapiens, UniProt P06730); test: SPR binding kinetics of peptides to immobilized eIF4E
m^7GDP-bound eIF4E, sequence (P06730 whole entry): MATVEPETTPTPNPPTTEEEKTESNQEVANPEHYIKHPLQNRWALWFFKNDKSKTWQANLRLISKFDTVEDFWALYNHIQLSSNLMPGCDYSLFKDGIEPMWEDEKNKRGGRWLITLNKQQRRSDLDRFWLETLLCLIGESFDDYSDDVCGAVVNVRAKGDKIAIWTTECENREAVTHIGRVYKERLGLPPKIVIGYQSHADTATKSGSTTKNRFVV

[2] = SPR, 25 °C, 1.0 M versus 225 mM salt

helicity over the temperatures tested ([1]; 100 μM, 10 to 30 °C): 15–19% | helicity in the presence of TFE ([1]; 5 mM sodium phosphate buffer pH 7.4, 25 °C, 100 μM peptide, with 2,2,2-trifluoroethanol): 37%
Compound: CC[C@H](C)[C@H](NC(=O)[C@H](CCCNC(=N)N)NC(=O)[C@@H](NC(=O)CNC(C)=O)[C@@H](C)O)C(=O)N[C@H](C(=O)N[C@@H](Cc1ccc(O)cc1)C(=O)N[C@@H](CC(=O)O)C(=O)N[C@@H](CCCNC(=N)N)C(=O)N[C@@H](CCCCN)C(=O)N[C@@H](Cc1ccccc1)C(=O)N[C@@H](CC(C)C)C(=O)N[C@@H](CCSC)C(=O)N[C@@H](CCC(=O)O)C(=O)N[C@@H](CS)C(=O)N[C@@H](CCCNC(=N)N)C(=O)N[C@@H](CC(N)=O)C(N)=O)[C@@H](C)CC [4E-BP1]

fold decrease in Kd with increasing salt concentration (m^7GDP-bound eIF4E; [2]): 4 fold | fold decrease in kd with increasing salt concentration (m^7GDP-bound eIF4E; [2]): 48 fold | kon (m^7GDP-bound eIF4E; pH 7.5, read-out: association rate ka): 2e+06 ± 100000 M⁻¹ s⁻¹ | koff (m^7GDP-bound eIF4E; pH 7.5, read-out: dissociation rate kd): 0.123 ± 0.014 s⁻¹
Compound: Ac-KKRYSREQLLGL-NH2 [Linear sTIP-04]

Compound: CC(=O)N[C@@H](CCCCN)C(=O)N[C@@H](CCCCN)C(=O)N[C@@H](CCCNC(=N)N)C(=O)N[C@@H](Cc1ccc(O)cc1)C(=O)N[C@@H](CC(=O)O)C(=O)N[C@@H](CCCNC(=N)N)C(=O)N[C@@H](CCC(=O)O)C(=O)N[C@@H](Cc1ccccc1)C(=O)N[C@@H](CC(C)C)C(=O)N[C@@H](CC(C)C)C(=O)NCC(=O)N[C@@H](Cc1ccccc1)C(=O)N[C@@H](CCC(N)=O)C(=O)N[C@@H](Cc1ccccc1)C(N)=O [eIF4G]
kd with increasing salt concentration (m^7GDP-bound eIF4E; SPR, 25 °C, running buffer salt 225 to 1000 mM): 0.046 to 0.27 s⁻¹ | kinetic advantage (ka) of eIF4G peptide over both 4E-BP1 peptides (m^7GDP-bound eIF4E; SPR, at most temperatures, particularly the higher ones): ~ 2 fold
